Values after ≈ are worked out from the molar mass of the structure shown. Active and inactive are the calls of the source. No cut-off for these calls is given here.
Legend:
FaDu = experiment: Cytotoxicity against human FADU cells assessed as reduction in cell viability after 72 hrs by MTT assay; format: functional; conditions: read-out: LC50 (the source's name)
Tubulin (Sus scrofa) [1] = molecular target: T1, Tubulin (Sus scrofa) (UniProt P02554+P02550); experiment: Displacement of [3H]-paclitaxel from biotinylated porcine tubulin after 25 mins by competitive binding assay; format: protein assay
Summary of the method: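 Biotinylated porcine tubulin precoupled to SPA beads for 30 min at 4 °C, then 0.05 μM [3H]-paclitaxel and test compound added in G-PEM with 1 mM GTP, 3% DMSO, duplicate wells, 25 min at rt. Nonspecific binding taken with 1000-fold unlabeled excess. IC50 from seven-point semilog curves, four-parameter fit.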

Tubulin (Sus scrofa) [2] = molecular target: T1, Tubulin (Sus scrofa); experiment: Displacement of [3H]-vinblastine from biotinylated porcine tubulin after 15 mins by competitive binding assay; format: protein assay
Summary of the method: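 Biotinylated porcine tubulin, 0.2 μM [3H]-vinblastine, SPA beads and test compound combined together in G-PEM with 1 mM GTP, 3% DMSO, duplicate wells, 15 min at rt before counting. Nonspecific binding taken with 1000-fold unlabeled excess. IC50 from seven-point semilog curves, four-parameter fit.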

[3] = Solubility in 2% DMSO containing 50 mM potassium phosphate buffer solution at pH 7.4 by dynamic light scattering method; conditions: 50 mM potassium phosphate buffer with 2% DMSO
[4] = Solubility in 2% DMSO containing 50 mM potassium phosphate buffer solution pH 7.4 at 10 uM by dynamic light scattering method; conditions: pH 7.4, 10 µM
MES-SA/Dx5 = experiment: Cytotoxicity against multidrug resistant human MES-SA/Dx5 cells assessed as reduction in cell viability after 72 hrs by MTT assay; format: functional, cell-based
Summary of the method: (§1)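 Cells plated at an appropriate density and left 24 h to attach, then dosed in triplicate with compound diluted from 10 mM DMSO stocks into full growth medium (added at 2× final concentration). After 72 h, cells PBS-washed and given MTT (0.5 mg/mL in PBS) for 45−60 min. Formazan dissolved in 0.1 M HCl/2-propanol, A570 read (650 nm reference). Viability normalised to DMSO control; LC50 by nonlinear regression.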

[5] = Efflux ratio of apparent permeability from basolateral to apical side over apical to basolateral side in human Caco2 cells; conditions: Caco-2
[6] = Metabolic stability in CD-1 mouse liver microsomes assessed as half life at 1 uM preincubated for 5 mins before addition of NADPH by LC-MS/MS method; format: ADME
[7] = Apparent permeability from apical to basolateral side in human Caco2 cells at 10 uM at pH 7.4 after 60 mins by mass spectrometry; conditions: Caco-2, pH 7.4
Tubulin (Sus scrofa) [8] = molecular target: T1, Tubulin (Sus scrofa); experiment: (§2) Displacement of [3H]-colchicine from biotinylated porcine tubulin after 2 hrs by competitive binding assay; format: protein assay
Summary of the method: (§3)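 Biotinylated porcine tubulin (750 ng/well) with 0.1 μM [3H]-colchicine and test compound in G-PEM with 1 mM GTP, 3% DMSO, duplicate wells, 2 h at 37 °C. Streptavidin SPA beads then added for 45 min at 37 °C. Nonspecific binding taken with 1000-fold unlabeled excess. IC50 from seven-point semilog curves, four-parameter fit.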

SCC-4 = experiment: Cytotoxicity against human SCC4 cells assessed as reduction in cell viability after 72 hrs by MTT assay; format: functional, cell-based; summary of the method: as §1
SK-MEL-28 = experiment: Cytotoxicity against human SK-MEL-28 cells assessed as reduction in cell viability after 72 hrs by MTT assay; format: functional, cell-based; summary of the method: as §1
MES-SA = experiment: Cytotoxicity against human MES-SA cells assessed as reduction in cell viability after 72 hrs by MTT assay; format: functional, cell-based; summary of the method: as §1
SH-SY5Y = experiment: Cytotoxicity against human SH-SY5Y cells assessed as reduction in cell viability after 72 hrs by MTT assay; format: functional, cell-based; summary of the method: as §1
Tubulin [9] = molecular target: T2, Tubulin (Sus scrofa, UniProt P02554+P02550); experiment: Inhibition of porcine brain tubulin polymerization assessed as reduction in GTP-induced microtubule assembly after 60 mins by OD340 method
Tubulin [10] = molecular target: T2, Tubulin; experiment: as §2; format: protein assay; summary of the method: as §3

Compound | CC50 (FaDu) | also measured
CCC(C)n1cc(C(=O)C(=O)Nc2ccc(OC)nc2)c2ccccc21 (stereo not drawn) | 68 nM | 
COCCn1cc(C(=O)C(=O)Nc2ccc(OC(F)(F)F)cc2)c2ccccc21 | 487 nM | Activity (Tubulin (Sus scrofa) [1]): inactive; Activity (Tubulin (Sus scrofa) [2]): Active
CCn1cc(C(=O)C(=O)Nc2ccc(OC)nc2)c2ccccc21 | 219 nM | Activity (Tubulin (Sus scrofa) [1]): inactive; Activity (Tubulin (Sus scrofa) [2]): Active; solubility kinetic [3]: 10 µM (≈ 3.23 µg/mL); solubility [4]: soluble
CC(C)n1cc(C(=O)C(=O)Nc2ccc(OC(F)(F)F)cc2)c2ccccc21 | 8930 nM | 
CC(=O)O[C@H]1C(=O)[C@@]2(C)[C@H]([C@H](OC(=O)c3ccccc3)[C@]3(O)C[C@H](OC(=O)[C@H](O)[C@@H](NC(=O)c4ccccc4)c4ccccc4)C(C)=C1C3(C)C)[C@]1(OC(C)=O)CO[C@@H]1C[C@@H]2O |  | Activity (MES-SA/Dx5): inactive
COCCn1cc(C(=O)C(=O)Nc2ccnc(OC)c2)c2ccccc21 | 235 nM | 
COCCn1cc(C(=O)C(=O)Nc2ccc(OC(C)(C)C)nc2)c2ccccc21 | 858 nM | 
COCCn1cc(C(=O)C(=O)Nc2ccc(OC)cc2)c2ccccc21 | 59 nM | 
COc1ccc(NC(=O)C(=O)c2cn(C(C)C)c3cnccc23)cn1 | > 10000 nM | 
COc1ccc(NC(=O)C(=O)c2cn(C(C)C)c3cccc(Cl)c23)cn1 | 2130 nM | 
COc1nsc(NC(=O)C(=O)c2cn(C(C)C)c3ccccc23)n1 | 10400 nM | 
COCCn1cc(C(=O)C(=O)Nc2ccc(C(F)(F)F)nc2)c2ccccc21 | > 10000 nM | 
COc1ccc(NC(=O)C(=O)c2cn(CC(C)C)c3ccccc23)cn1 | 317 nM | 
COc1ncc(NC(=O)C(=O)c2cn(C(C)C)c3ccccc23)cn1 | 171 nM | efflux ratio [5]: 1; half-life at 1 µM [6]: 5 min; Papp A→B at 1 h, 10 µM [7]: 39.8 ×10⁻⁶ cm/s
COCCc1cc(C(=O)C(=O)Nc2ccc(OC(F)(F)F)cc2)c2ccccn12 | 758 nM | 
COc1ccc(NC(=O)C(=O)c2cn(C(C)C)c3ccc(Cl)cc23)cc1 | > 10000 nM | 
COc1ccc(NC(=O)C(=O)c2cn(CC3CCO3)c3ccccc23)cn1 (stereo not drawn) | 686 nM | 
COc1cc2c(c(OC)c1OC)-c1ccc(OC)c(=O)cc1[C@@H](NC(C)=O)CC2 |  | Activity (MES-SA/Dx5): inactive
COc1ccc(NC(=O)C(=O)c2cn(C(C)C)c3c(OC)cccc23)cn1 | > 10000 nM | 
COCCc1cc(C(=O)C(=O)Nc2ccc(OC)nc2)c2ccccn12 | 36 nM | half-life at 1 µM [6]: 6 min
CCOC(=O)COc1ccc(NC(=O)C(=O)c2cn(CCOC)c3ccccc23)cn1 | > 10000 nM | 

Compound | CC50 (FaDu) | also measured
COc1ccc(NC(=O)C(=O)c2cn(C(C)C)c3ccccc23)nn1 | 2270 nM | 
COC(=O)CCn1cc(C(=O)C(=O)Nc2ccc(OC)nc2)c2ccccc21 | 168 nM | 
COCCn1cc(C(=O)C(=O)Nc2cnc(OC)nc2)c2ccccc21 | 55 nM | 
COc1ccc(NC(=O)C(=O)c2cn(C(C)C)c3ncccc23)cn1 | 126 nM | Activity (Tubulin (Sus scrofa) [1]): inactive; Activity (Tubulin (Sus scrofa) [2]): inactive
COc1cc(NC(=O)C(=O)c2cn(C(C)C)c3ccccc23)ccn1 | 1750 nM | 
CC(C)n1cc(C(=O)C(=O)Nc2ccc(C(F)(F)F)nc2)c2ccccc21 | > 10000 nM | 
COc1ccc(NC(=O)C(=O)c2cn(CCOC(C)C)c3ccccc23)cn1 | 211 nM | half-life at 1 µM [6]: 23 min
COc1ccc(NC(=O)C(=O)c2cn(C(C)(C)COCC(=O)O)c3ccccc23)cn1 | > 10000 nM | solubility kinetic [3]: > 200 µM
COc1ccc(NC(=O)C(=O)c2cc(C(C)C)n3ccccc23)cn1 | 160 nM | Activity (Tubulin (Sus scrofa) [1]): inactive; Activity (Tubulin (Sus scrofa) [2]): inactive; solubility kinetic [3]: 10 µM (≈ 3.37 µg/mL); half-life at 1 µM [6]: < 5 min; solubility [4]: soluble
CC(=O)O[C@@]12CO[C@@H]1C[C@H](O)[C@@]1(C)C(=O)[C@H](O)C3=C(C)[C@@H](OC(=O)[C@H](O)[C@@H](NC(=O)OC(C)(C)C)c4ccccc4)C[C@@](O)([C@@H](OC(=O)c4ccccc4)[C@H]21)C3(C)C |  | Activity (Tubulin (Sus scrofa) [1]): Active; Activity (Tubulin (Sus scrofa) [2]): Active; Activity (Tubulin (Sus scrofa) [8]): inactive
COCCn1cc(C(=O)C(=O)Nc2ccc(OC)nc2)c2ccccc21 | 17 nM | Activity (SCC-4): Active; Activity (MES-SA/Dx5): Active; Activity (SK-MEL-28): Active; Activity (MES-SA): Active; half-life at 1 µM [6]: 11 min; Activity (SH-SY5Y): Active
COc1ccc(NC(=O)C(=O)c2cn(C(C)C)c3cc(Cl)ccc23)cn1 | 1770 nM | 
CCn1cc(C(=O)C(=O)Nc2ccncc2)c2ccccc21 | > 10000 nM | 
COc1ccc2c(c1)c(C(=O)C(=O)Nc1ccc(OC)nc1)cn2C(C)C | > 10000 nM | 
CC(C)n1cc(C(=O)C(=O)Nc2cccnc2)c2ccccc21 | > 10000 nM | 
CC(C)n1cc(C(=O)C(=O)Nc2ccncc2)c2ccccc21 | > 10000 nM | 
COc1nc(NC(=O)C(=O)c2cn(C(C)C)c3ccccc23)ns1 | > 10000 nM | 
COc1ccc(NC(=O)C(=O)c2cn(CC(C)(C)OC)c3ccccc23)cn1 | > 10000 nM | 
CC(C)Oc1ccc(NC(=O)C(=O)c2cn(C(C)C)c3ccccc23)cn1 | 408 nM | half-life at 1 µM [6]: 66 min
COc1ccc(NC(=O)C(=O)c2cn(C3CCCC3)c3ccccc23)cn1 | 370 nM | 
COCCn1cc(C(=O)C(=O)Nc2ccc(OCC(=O)O)nc2)c2ccccc21 | > 10000 nM | solubility kinetic [3]: > 200 µM

Compound | CC50 (FaDu) | also measured
COCCn1cc(C(=O)C(=O)Nc2ccc(OC)nc2)c2cc(OC)ccc21 | > 10000 nM | 
CCc1cc(C(=O)C(=O)Nc2ccc(OC)nc2)c2ccccn12 | 110 nM | 
COc1ccc(NC(=O)C(=O)c2cn(C(C)C)c3ccccc23)cc1OC | > 10000 nM | 
COc1ccc(NC(=O)C(=O)c2cn(CCC(=O)O)c3ccccc23)cn1 | > 10000 nM | solubility kinetic [3]: > 200 µM
COc1ccc(NC(=O)C(=O)c2cn(C(C)C)c3c(Cl)cccc23)cn1 | 10200 nM | 
COCCn1cc(C(=O)C(=O)Nc2ccncc2)c2ccccc21 | > 10000 nM | 
COCCn1cc(C(=O)C(=O)Nc2ccc(OC)nc2)c2cccnc21 | 27 nM | Activity (Tubulin (Sus scrofa) [1]): inactive; IC50 (Tubulin [9]): 2600 nM; Activity (SCC-4): Active; Activity (Tubulin (Sus scrofa) [2]): inactive; Activity (MES-SA/Dx5): Active; Activity (SK-MEL-28): Active; Activity (MES-SA): Active; IC50 (Tubulin [10]): 940 nM; Activity (SH-SY5Y): Active
COc1ccc(NC(=O)C(=O)c2cn(C(C)C)c3cccc(OC)c23)cn1 | 7780 nM | 
COc1ccc(NC(=O)C(=O)c2cn(C(C)C)c3ccccc23)cc1 | 181 nM | 
COCC(C)(C)n1cc(C(=O)C(=O)Nc2ccc(OC)nc2)c2ccccc21 | 137 nM | Activity (Tubulin (Sus scrofa) [1]): inactive; IC50 (Tubulin [9]): 7800 nM; Activity (SCC-4): Active; Activity (Tubulin (Sus scrofa) [2]): Active; solubility kinetic [3]: 10 µM (≈ 3.81 µg/mL); Activity (MES-SA/Dx5): Active; Activity (SK-MEL-28): Active; Activity (MES-SA): Active; half-life at 1 µM [6]: 16 min; IC50 (Tubulin [10]): 2500 nM; Activity (SH-SY5Y): Active; solubility [4]: soluble
CC[C@]1(O)C[C@@H]2CN(CCc3c([nH]c4ccccc34)[C@@](C(=O)OC)(c3cc4c(cc3OC)N(C)[C@H]3[C@@](O)(C(=O)OC)[C@H](OC(C)=O)[C@]5(CC)C=CCN6CC[C@]43[C@@H]65)C2)C1 |  | Activity (MES-SA/Dx5): inactive
COc1ccc(NC(=O)C(=O)c2cn(C(C)C)c3ccncc23)cn1 | > 10000 nM | 
COc1ccc2c(C(=O)C(=O)Nc3ccc(OC)nc3)cn(C(C)C)c2c1 | > 10000 nM | 
CCCCn1cc(C(=O)C(=O)Nc2ccc(OC)nc2)c2ccccc21 | 18 nM | 
CCOc1ccc(NC(=O)C(=O)c2cn(C(C)C)c3ccccc23)cn1 | 175 nM | 
COCCn1cc(C(=O)C(=O)Nc2ccc(OC)nc2)c2cc(Cl)ccc21 | > 10000 nM | 
CCn1cc(C(=O)C(=O)Nc2ccnc(OC)c2)c2ccccc21 | 4180 nM | 
COc1cc([C@@H]2c3cc4c(cc3[C@H](O)[C@H]3COC(=O)[C@H]23)OCO4)cc(OC)c1OC |  | Activity (Tubulin (Sus scrofa) [8]): Active
COc1ccc(NC(=O)C(=O)c2cn(C(C)C)c3cccnc23)cn1 | > 10000 nM | 
COc1ccc(NC(=O)C(=O)c2cn(C(C)C)c3ccc(Cl)cc23)cn1 | > 10000 nM | 

From ChEMBL document CHEMBL3745658, “An Orally Bioavailable, Indole-3-glyoxylamide Based Series of Tubulin Polymerization Inhibitors Showing Tumor Growth Inhibition in a Mouse Xenograft Model of Head and Neck Cancer” (J Med Chem, 2015)
